Assay outcomes from PubChem BioAssay.
STAT1 act: STAT1 signaling activators, primary screen, cell-based, HTS, luciferase reporter | NIH 3T3 STAT1-luciferase reporter, IFN-gamma, luminescence; 100% = IFN-gamma alone, no compound | activation (% of control), % at 5.5 µM | 200,000 compounds, 2.6% hits | AID 932, 2007;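 active means activation above the screen-wide mean activation plus 3 SD, cut at about 130% in these data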
APP 5'UTR act: activators of APP 5'UTR luciferase reporter, primary screen, SH-SY5Y cells; 190,000 compounds, 1% hits; activation, % at 2 µM; SH-SY5Y APP 5'UTR luciferase reporter, luminescence; zero percent = DMSO vehicle wells; AID 1276, 2008;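 active means activation above a set limit, based on mean plus 3 SD of controls, cut at about 140% in these data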
NF-kB expr up: activators of NF-kB expression in neurons, primary screen, cell-based, HTS; human neuronal cells, NF-kB reporter expression; stronger effect = higher value; fold change at 12.5 µM; 190,000 compounds, 1.6% hits; AID 1239, 2008; in the data active means fold change above about 3.3
Mdm2 ligase inh: MDM2-luciferase reporter signal enhancers, primary screen, MDM2 E3 ligase inhibitor project, cell-based, luminescence, 1536-well. E3 ubiquitin-protein ligase Mdm2 (Homo sapiens), Q00987. cell-based MDM2 ubiquitination luciferase reporter, 2 h; 0 = plate control, 100 = twice control, blank-subtracted. signal enhancement, % at 5 µM. 210,000 compounds, 0.11% hits;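 active means signal enhancement of 30% or more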;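 further: luminescence tracks abundance of the self-degrading MDM2-luciferase fusion protein; higher signal means inhibition of MDM2 E3 ligase activity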
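Material: Stable MDM2–luciferase fusion reporter cells | Amount: 2000 cells seeded into each well | Dosing: One concentration, 5 µM, with 0.2% DMSO | Incubation: 4 h cell settling then 2 h compound exposure, 37 °C | Measured by: Luciferase luminescence | Read-out basis: % enhancement relative to plate controls after blank subtraction | Benchmarks: Control and blank well means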
PERK inhibitor: block of dimerizer-induced PERK translation repression, primary screen, PERK inhibitor project, CHO PERK-DD cells, SEAP luminescence, HTS; 220,000 compounds, 0.17% hits; Eukaryotic translation initiation factor 2-alpha kinase 3 (Homo sapiens), Q9NZJ5; CHO PERK-DD fusion, SEAP luminescence translation reporter; inhibition, % at 5.6 µM;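 active means inhibition above the mean inhibition of all tested compounds plus 3 SD, set separately per screening campaign, cut at about 2.9% in these data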;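 further: PERK kinase domain activated by AP20187 dimerizer at 100 nM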
AHR act: AHR activators, primary screen, cell-based, luminescence, luciferase reporter, human; AHR-responsive luciferase reporter cells; activation, % at 5 µM; 320,000 compounds, 2.5% hits; AID 2796, 2010; in the data active means activation above about 47%
Numbers stand for hits; - = inactive; . = no result shown. Sampled rows, rich in hits. Any-hit rate of the full collection: about 4.5%.

SMILES	STAT1 act	APP 5'UTR act	NF-kB expr up	Mdm2 ligase inh	PERK inhibitor	AHR act
Cc1ccc(NC(=O)CC2=NC(=O)C(CC(=O)Nc3ccccc3F)S2)cc1 (stereo not drawn)	-	-	-	-	-	-
CCN1CCN(c2nc(S(=O)(=O)c3ccc(C)cc3)c(Cl)s2)CC1	-	-	-	-	-	-
Cc1cc(C)cc(C(=O)NCC(=O)OCC(=O)NC2CC2)c1	.	.	.	.	.	-
COc1cccc(/C=N/NC(=O)C(=O)N2CCCC2)c1OC	-	-	-	-	3.1	-
Cc1cccn2c(=O)c3cc(C(=O)N4COCC4(C)C)n(Cc4ccccc4)c3nc12	.	.	.	.	.	-
CCOC(=O)c1c(C)[nH]c(C(=O)Nc2ccc(C)c(Cl)c2)c1C	-	162.6	3.82	-	-	-
FCCCOc1ccc(-c2ccnc(-c3ccccc3)n2)cc1	-	-	-	-	-	52
COc1ccc(C(=O)Nc2nc3ccccc3[nH]2)cc1OC	128.7	-	-	-	-	-
CCOc1cc(/C=N/N=C2/NC(=O)C(CC(=O)O)S2)ccc1OCc1ccc(Cl)cc1Cl (stereo not drawn)	-	-	-	-	-	-
O/N=C/c1ccn(-c2ccc(Br)cc2)c1	131	-	-	-	-	-
COc1ccccc1-n1cc(-c2ccc(Br)cc2)[nH]c1=S	.	.	.	.	.	78
COc1cccc(CNC(=O)Cn2ccc3cc(S(=O)(=O)N4CCC(C)CC4)ccc32)c1	.	.	.	.	.	-
CC(C)C(=O)Nc1cccc(C(=O)Nc2nnc(C(C)C)s2)c1	146.3	-	-	-	-	-
CN(C)c1ccc(NC(=O)Nc2cccc(Cl)c2)cc1	135	181	7.2	-	-	-
CCOC(=O)c1oc2cc(C)cc(C)c2c1C	.	.	.	-	-	-
CC(=O)c1ccc(NC(=O)c2cc(C)nc3ccccc23)cc1	.	.	.	.	.	-
Nc1ccc(/C=C/C(=O)c2cccs2)cc1	-	142.8	5.93	-	-	-
O=C(CNC(=O)c1ccccc1)OCc1nc2ccccc2s1	139	-	-	-	-	-
C[C@H](NC(=O)[C@H]1N2C(=O)c3ccccc3C2SC1(C)C)C(=O)NCC1CCCO1 (stereo partly drawn)	.	.	.	.	.	-
CCOc1ccc(-c2ccc(SCc3ccccn3)nn2)cc1	128.7	-	-	-	-	-
O=C(/C=C/c1ccccc1Cl)NCc1cccs1	131	-	-	-	-	-
Cc1cccc(/C(N)=N/OC(=O)c2ccc(F)cc2)c1	140.0	-	-	-	-	-
Cc1cccc(NC(=O)c2ccc(COc3cccc4ccccc34)o2)n1	-	-	-	-	-	70.9
Cc1ccc(CN2C(=O)CSC2c2ccccc2F)cc1 (stereo not drawn)	.	.	.	.	.	-
Cc1ccc(-c2cn3nc(C)c(C)nc3n2)cc1	-	-	4.7	-	-	-
SMILES	STAT1 act	APP 5'UTR act	NF-kB expr up	Mdm2 ligase inh	PERK inhibitor	AHR act
COc1ccccc1C(=O)Nc1nc(-c2cccs2)c(NC(C)=O)s1	-	-	-	-	-	71.7
N#C/C(C(=O)NCc1ccccc1)=C1/N=C(NC(=O)c2cccs2)c2ccccc21	-	-	-	-	-	-
C[C@H]1CN([C@@H](C)CO)C(=O)Cc2cc(NC(=O)C3CC3)ccc2O[C@H]1CN(C)Cc1ccc(C(=O)O)cc1	.	.	.	.	.	-
NNC(=O)c1oc2nc(-c3cccs3)cc(-c3ccco3)c2c1N	.	.	.	.	.	48
O=C(O)CN1C(=O)/C(=C\c2ccccc2OCc2ccc(Cl)cc2)SC1=S	.	.	.	.	.	59.2
Cc1ccc(S(=O)(=O)N2c3ccccc3NC(=O)C2CC(=O)Nc2ccccc2)cc1 (stereo not drawn)	-	-	-	-	-	64
O=[N+]([O-])c1ccc2nc(-c3ccncc3)[nH]c2c1	.	.	.	-	-	-
N#Cc1ccccc1NC(=O)CN1C(=O)NC(Cc2c[nH]c3ccccc23)C1=O (stereo not drawn)	.	.	.	.	.	78.1
CC1=NN(c2ccccc2)C(=O)/C1=C\c1cc(C)n(C)c1C	.	.	.	-	-	53.6
CCCC(=O)Nc1ccc2oc(-c3cncc(Br)c3)nc2c1	139.1	-	3.4	-	-	-
COc1ccc(C(=O)NCCOC(C)C)cc1OC1CCN(C(C)=O)CC1	.	.	.	.	.	-
COc1cc(NC(=O)C(C)C)ccc1NC(=O)c1cc2ccccc2o1	.	.	.	.	.	-
Cn1cnc2cc(NCc3ccc(Cl)cc3)ccc21	.	.	.	.	.	56
O=C(NCCN1CCOCC1)/C(=C\c1ccc(Br)cc1)NC(=O)c1cccs1	-	-	-	-	-	-
